Data taken from PMC8322834 (Biochemistry, 2020).
Converted amounts (≈) assume the structure as drawn. “Also recorded” adds a separate entry of the source. Blank lines part the entries; values can stand above or below the compound they belong to. Non-standard residues stand in square brackets, D forms with d. Residues, ends and D or L forms follow the SMILES beside them. *: point of attachment. X1 = N=c1ccc2c(-c3ccc(C(=O)NCCCCCN4C(=O)CC(*)C4=O)cc3C(=O)O)c3ccc(N)c(S(=O)(=O)O)c3oc-2c1S(=O)(=O)O

Tests used:
[1] = tested on: DnaK/DnaJ/GrpE (K/J/E); conditions: simple buffer conditions, 400 μM KLR-70, 30 °C, 1 hr
[2] = biological target: T1, ADP-DnaK (Escherichia coli, UniProt P0A6Y8); test: steady-state fluorescence anisotropy, competitive binding to ADP-DnaK; design: species or system E. coli
T1 sequence (P0A6Y8 whole entry): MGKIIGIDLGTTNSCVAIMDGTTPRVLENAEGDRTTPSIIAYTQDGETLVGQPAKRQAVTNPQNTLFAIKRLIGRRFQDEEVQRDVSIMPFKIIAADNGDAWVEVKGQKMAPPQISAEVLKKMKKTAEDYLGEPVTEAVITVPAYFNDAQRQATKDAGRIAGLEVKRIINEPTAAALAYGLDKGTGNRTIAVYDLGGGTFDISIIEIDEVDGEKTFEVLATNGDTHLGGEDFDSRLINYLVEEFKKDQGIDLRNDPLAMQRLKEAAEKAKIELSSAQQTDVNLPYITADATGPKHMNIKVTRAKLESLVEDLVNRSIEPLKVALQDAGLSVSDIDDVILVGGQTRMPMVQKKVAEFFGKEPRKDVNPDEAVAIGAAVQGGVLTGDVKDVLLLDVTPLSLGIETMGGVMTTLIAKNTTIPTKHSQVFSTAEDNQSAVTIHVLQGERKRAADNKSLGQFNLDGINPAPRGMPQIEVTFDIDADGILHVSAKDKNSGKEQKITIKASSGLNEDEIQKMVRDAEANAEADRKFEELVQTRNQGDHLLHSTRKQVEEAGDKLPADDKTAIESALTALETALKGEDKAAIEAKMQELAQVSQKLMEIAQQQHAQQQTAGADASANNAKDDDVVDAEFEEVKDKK

[3] = biological target: DnaK (ADP-state) (Escherichia coli, UniProt P0A6Y8); test: native gel electrophoresis; format: binding, E. coli
DnaK (ADP-state), sequence (P0A6Y8 whole entry): as above
Outline: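 DnaK (5 μM) was incubated with test peptide (0–50 μM, independent samples) for 1 hr at 21.5 ± 0.5 °C. Native gels used 32 mM Tris-acetate pH 7.5 running buffer at 200 V for 5 hrs, water-cooled. DnaK band intensity profiles were fit to a sum of two Gaussians to build binding isotherms. KD1 is the mean of n = 3 independent experiments ± standard error.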

[4] = tested on: nascent apoMb biosynthesis (cell-free transcription-translation); test: cell-free expression of apoMb; format: biochemical, E. coli; conditions: 37 °C, 20 min
[5] = tested on: wild-type E. coli (ATCC 25922) cells; format: cell-based; conditions: ATCC 25922, 18 h
[6] = far-UV circular dichroism; format: physicochemical; conditions: 1.3 mM HEPES (pH 7.0), room temperature
Outline: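 Test peptide at 20 μM in 1.3 mM HEPES pH 7.0, room temperature. Far-UV spectra recorded from 190 to 260 nm in 1 nm steps at 20 s/step. Each spectrum is the average of n = 2 independent experiments. Secondary structure was deconvoluted with CONTINLL.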

[7] = tested on: GroEL/ES; conditions: c.f. mix, purified GroEL (0.5 μM) / GroES (1.0 μM), 30 °C, 1 hr, Figure S5
[8] = biological target: T1, ADP-DnaK; test: steady-state fluorescence anisotropy, direct binding to ADP-DnaK; design: species or system E. coli; conditions: Q taken to be 1.0, Figure S3

Structure (SMILES): CC(C)C[C@H](NC(=O)[C@H](CCCCN)NC(=O)[C@H](CCCCN)NC(=O)CNC(=O)[C@H](CCCNC(=N)N)NC(=O)[C@@H](N)CCCNC(=N)N)C(=O)N[C@@H](CC(C)C)C(=O)N[C@@H](CC(C)C)C(=O)N[C@@H](CC(C)C)C(=O)N[C@@H](CC(C)C)C(=O)N[C@@H](CCCCN)C(=O)N[C@@H](CCCCN)C(=O)N[C@@H](CCCCN)C(=O)NCC(=O)O [KLR-70] (H-RRGKKLLLLLKKKG-OH)
inhibition of K/J/E-mediated luciferase refolding [1]: fully inhibits K/J/E-mediated luciferase refolding
Kd [2]: 0.89 ± 0.39 µM
Kd [3]: 0.158 ± 0.073 µM
effect on nascent apoMb expression ([4]; 150 μM peptide, Δtig S30 extract, pH 7.0, n = 3): does not have any influence on apoMb production
effect on nascent apoMb synthesis ([4]; 60 – 150 μM KLR-70, Δtig S30 extract, pH 7.0, n = 3): nascent protein synthesis is not disrupted
effect on nascent apoMb synthesis ([4]; 200 – 400 μM KLR-70, Δtig S30 extract, pH 7.0, n = 3): Partial inhibition of protein expression
highest KLR-70 concentration not disrupting cell-free protein expression ([4]; Δtig E. coli cell-free system): up to 150 μM
MIC [5]: 41 to 83 µg/mL
secondary structure in solution [6]: mostly unordered; also recorded: predominantly unstructured in solution
effect on GroEL/ES-mediated luciferase refolding [7]: only weakly reduces the GroEL/ES-mediated refolding of luciferase

MIC [5]: 5 µg/mL (≈ 2.09 µM)
Structure (SMILES): CC[C@H](C)[C@H](NC(=O)[C@@H](CCCNC(=N)N)NC(=O)[C@H](CCCNC(=N)N)NC(=O)[C@@H]1CCCN1C(=O)[C@@H]1CCCN1C(=O)[C@H](CCCNC(=N)N)NC(=O)[C@@H]1CCCN1C(=O)[C@H](CCCNC(=N)N)NC(=O)[C@@H]1CCCN1C(=O)[C@H](CC(C)C)NC(=O)[C@H](Cc1ccc(O)cc1)NC(=O)[C@@H]1CCCN1C(=O)[C@@H]1CCCN1C(=O)[C@H](CCCCN)NC(=O)[C@H](CC(=O)O)NC(=O)[C@@H](N)C(C)C)C(=O)N[C@@H](Cc1ccc(O)cc1)C(=O)N[C@@H](CC(N)=O)C(=O)N[C@H](CCCNC(=N)N)C(N)=O [Onc112, reference compound] (H-VDKPPYLPRPRPPR[dR]IYN[dR]-NH2)

Structure (SMILES): CC(C)C[C@H](NC(=O)[C@H](CCCCN)NC(=O)[C@H](CCCCN)NC(=O)CNC(=O)[C@H](CCCNC(=N)N)NC(=O)[C@@H](N)CCCNC(=N)N)C(=O)N[C@@H](CC(C)C)C(=O)N[C@@H](CC(C)C)C(=O)N[C@@H](CC(C)C)C(=O)N[C@@H](CC(C)C)C(=O)N[C@@H](CCCCN)C(=O)N[C@@H](CCCCN)C(=O)N[C@@H](CCCCN)C(=O)NCC(=O)N[C@@H](CSC1CC(=O)N(CCCCCNC(=O)c2ccc(-c3c4ccc(=N)c(S(=O)(=O)O)c-4oc4c(S(=O)(=O)O)c(N)ccc34)c(C(=O)O)c2)C1=O)C(=O)O (stereo partly drawn) [KLR-70-C-AF488] (H-RRGKKLLLLLKKKGC(X1)-OH; N-terminus and C-terminus assumed)
change in total fluorescence intensity in presence of ADP-DnaK [8]: no statistically significant changes in total fluorescence intensity
